Screens (PubChem)
STEP block: STEP phosphatase inhibitors, primary screen, biochemical, fluorescence intensity, uHTS; 360,000 compounds, 0.25% hits; Tyrosine-protein phosphatase non-receptor type 5 (Homo sapiens), P54829; inhibition, % at 20 µM; recombinant STEP, OMFP fluorogenic substrate;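 active = inhibition at 20 µM, scaled per plate between control wells, above about 37%, limit read from the data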
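Measure: Control-normalized % inhibition with plate pattern correction | Test system: STEP phosphatase, cell-free reaction | Medium: pH 6.0 Bis-Tris with DTT and Tween 20 | Technique: Fluorescence, 480/540 nm | Times: Reaction 20 min, ambient temperature | Doses: Single compound dose of 20 µM, 1% DMSO final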
LMPTP block: LMPTP phosphatase inhibitors, primary screen, biochemical, fluorescence intensity, uHTS. Low molecular weight phosphotyrosine protein phosphatase (Homo sapiens), P24666. recombinant LMPTP-A, OMFP fluorogenic substrate. inhibition, % at 20 µM. 360,000 compounds, 0.22% hits. AID 651560, 2012;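 active = compounds that cut the enzyme signal by at least half of the control window in the single-dose screen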
Target sequence (P24666 whole entry, looked up): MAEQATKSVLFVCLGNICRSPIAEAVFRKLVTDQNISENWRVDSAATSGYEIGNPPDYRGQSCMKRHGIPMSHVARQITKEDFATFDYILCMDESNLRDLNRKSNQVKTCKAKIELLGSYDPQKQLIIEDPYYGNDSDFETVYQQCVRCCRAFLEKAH
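material = LMPTP-A | quantity = 0.625 nM enzyme | reagent = OMFP substrate, 400 µM final | buffer or medium = Bis-Tris pH 6.0, DTT, detergent | detection = endpoint fluorescence intensity from OMFP dephosphorylation | dosing = single 20 µM dose | read-out basis = % inhibition relative to no-enzyme and uninhibited control wells | control set = no-enzyme and uninhibited controls | timing = 50 min at room temperature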
Scp-1 inhibitor: Scp-1 phosphatase inhibitors, primary screen, biochemical, colorimetric, uHTS. Carboxy-terminal domain RNA polymerase II polypeptide A small phosphatase 1 (Homo …. Recombinant Scp1, phosphopeptide, malachite green phosphate absorbance. inhibition, % at 20 µM. 340,000 compounds, 0.88% hits. AID 493091, 2011;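 active = inhibition above about 50% at 20 µM, limit read from the data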
Target sequence (Q9GZU7 76-261 limits assumed): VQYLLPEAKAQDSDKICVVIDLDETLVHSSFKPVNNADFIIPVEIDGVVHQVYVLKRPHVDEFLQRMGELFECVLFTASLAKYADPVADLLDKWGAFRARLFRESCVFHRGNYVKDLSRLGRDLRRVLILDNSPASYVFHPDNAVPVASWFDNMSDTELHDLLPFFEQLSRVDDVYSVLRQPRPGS
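Test system – truncated SCP-1 phosphatase (76-261aa) · Reagent – Phosphorylated 17-residue peptide substrate · Incubation – 45 min room-temperature reaction, 5 min colour, 30 min stabiliser · Detection – colorimetric phosphate reagent with accelerator and stabiliser, absorbance at 630 nm · Measure – % inhibition at 20 µM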
SUMO1 PPI mod: modulators of SUMO1 protein-protein interactions, primary screen, biochemical, uHTS. Small ubiquitin-related modifier 1 (Homo sapiens), P63165. SUMO1 binding to a labelled peptide, TR-FRET, 1 h. inhibition, % at 20 µM. 360,000 compounds, 0.33% hits. AID 602429, 2012; in the data active = inhibition above about 37%
Target sequence (P63165 whole entry, looked up): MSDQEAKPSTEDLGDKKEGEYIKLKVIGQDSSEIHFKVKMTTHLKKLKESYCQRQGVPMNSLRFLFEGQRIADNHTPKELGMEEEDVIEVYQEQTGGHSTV
DNMT1 inh: human DNMT1 methyltransferase inhibitors, primary screen, biochemical, molecular beacon, fluorescence, HinP1I cleavage, uHTS | DNA (cytosine-5)-methyltransferase 1 (Homo sapiens), P26358 | inhibition (reported as % activation of signal), % at 10 µM | 360,000 compounds, 0.83% hits | AID 588458, 2011; in the data active = inhibition above about 50%
Scp1 confirm: Scp-1 phosphatase inhibitors, retest, confirmation, biochemical, colorimetric, single concentration; shares compounds with Scp-1 inhibitor; recombinant SCP-1 catalytic domain, phosphate release, malachite green absorbance; inhibition, % at 20 µM; 2,500 compounds, 61% hits
Scp-1 MG ctr: colorimetric readout interference by compounds, confirmation, artefact control for Scp-1 inhibitor project, biochemical, single concentration | shares compounds with Scp-1 inhibitor | Colorimetric interference counterscreen, malachite green absorbance 630 nm | apparent inhibition (interference), % at 20 µM | 2,500 tested, under 10 active;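 note: compounds added after enzyme reaction finished so only phosphate colour detection is probed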
Scp-1 Tm shift: Scp-1 binding by thermal shift, confirmation, orthogonal assay for Scp-1 inhibitor project, biophysical, differential scanning fluorimetry; shares compounds with Scp-1 inhibitor; Recombinant SCP1, Sypro Orange thermal shift Tm; thermal shift relative to vanadate control, % at 40 µM; 1,500 compounds, 25% hits;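 active = substances whose mean melting-temperature shift, as a percentage of the reference inhibitor's shift, reaches about 5.3%, limit read from the data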
Large screens that a line does not name were inactive (follow-up assays come after a bar, where shown). This is a sample that favours compounds with a hit; in the whole collection about 1.7% have one here.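 Rule for the calls, unless noted: active = inhibition of at least 30% at 20 µM; inactive = the rest.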

O=C(NNC(=O)c1ccccc1F)c1ccc(Cl)c(S(=O)(=O)N2CCOCC2)c1	Scp-1 inhibitor 56.7 | Scp1 confirm inactive | Scp-1 MG ctr inactive
Cc1nc2ccc(S(=O)(=O)NCC(=O)NCc3ccc(Cl)cc3)cc2s1	none
Cn1c(=O)oc2cc(S(=O)(=O)Nc3ccc(Cl)cc3)ccc21	none
Cc1ccc(OCC(=O)N2N=C(c3ccncc3)CC2(O)C(F)(F)F)cc1C (centres undefined)	Scp-1 inhibitor 102.7 | Scp1 confirm inactive | Scp-1 MG ctr inactive
Cn1nc(CC(=O)NC2CCCCCC2)c2ccccc2c1=O	Scp-1 inhibitor 75.6 | Scp1 confirm inactive | Scp-1 MG ctr inactive
O=C(/C=C/c1ccco1)N1CCN(S(=O)(=O)c2cccs2)CC1	Scp-1 inhibitor 58 | Scp1 confirm 47 | Scp-1 MG ctr inactive | Scp-1 Tm shift inactive
CC1=NNC(=O)C1CCC(=O)N/N=C/c1c(Cl)cccc1Cl (centres undefined)	none | Scp1 confirm inactive | Scp-1 MG ctr inactive
O=C(O)COc1ccccc1/C=C1\SC(=S)N(/N=C/c2ccccc2O)C1=O	Scp-1 inhibitor 63 | Scp1 confirm 59 | Scp-1 MG ctr inactive | Scp-1 Tm shift 8.2
Cc1ccc(CN2C(=O)N/C(=C/c3ccc(-c4ccc(C(=O)O)cc4)o3)C2=O)cc1	Scp-1 inhibitor 59, SUMO1 PPI mod 39 | Scp1 confirm 48 | Scp-1 MG ctr inactive | Scp-1 Tm shift inactive
COc1cc(C(=O)Nc2ccc3c(c2)Cc2ccccc2-3)cc(OC)c1OC	none
O=C1NC[C@@H](CCCCN2C[C@H](Cc3ccccc3)N(CCC3CCCCC3)C(=O)C2=O)N(CC2CCCCC2)C1=O	none (no result: STEP block, Scp-1 inhibitor, DNMT1 inh)
Cc1ccc(S(=O)(=O)Nc2ccc(O)c(Sc3ncn[nH]3)c2)cc1	none
CCOc1ccccc1NC(=O)CCS(=O)(=O)c1ccc2c(c1)CCN2C(C)=O	none
COC(=O)c1ccc(/C=N/NC(=O)c2cccc(F)c2)cc1	Scp-1 inhibitor 87 | Scp1 confirm 48 | Scp-1 MG ctr inactive | Scp-1 Tm shift inactive
CCOC(=O)Cc1ccc(NCc2ccc(Cl)cc2)cc1	none
C[C@H](CO)N1C[C@H](C)[C@@H](CN(C)C(=O)Nc2ccccc2)Oc2c(NC(=O)c3ccncc3)cccc2C1=O	Scp-1 inhibitor 88 | Scp1 confirm inactive | Scp-1 MG ctr inactive
C[C@H](CO)N1C[C@H](C)[C@@H](CN(C)Cc2ccncc2)Oc2c(NS(=O)(=O)c3cn(C)cn3)cccc2C1=O	Scp-1 inhibitor 57 | Scp1 confirm inactive | Scp-1 MG ctr inactive
Cc1cc(-c2nc(-c3ccncc3)no2)ccc1[N+](=O)[O-]	none
CCOC(=O)C1CCN(C(=O)c2ccc3c(=O)n4nc(Nc5ccccc5)sc4nc3c2)CC1	none (no result: Scp-1 inhibitor)
O=C(Cn1c(=O)oc2cc(S(=O)(=O)N3CCCCCC3)ccc21)NC1CCCCCCC1	Scp-1 inhibitor 101.1 | Scp1 confirm 53.8 | Scp-1 MG ctr inactive | Scp-1 Tm shift inactive
Cn1c(=O)c2c(nc(SCc3cccnc3)n2Cc2ccccc2)n(C)c1=O	none
COc1ccc(C(c2nnnn2-c2c(C)cccc2C)N2CCN(C/C=C/c3ccccc3)CC2)cc1 (centres undefined)	none (no result: Scp-1 inhibitor)
COc1cccc2cc(C(=O)NCc3ccco3)c(=Nc3ccc(C(=O)O)cc3)oc12	Scp-1 inhibitor 56 | Scp1 confirm 32 | Scp-1 MG ctr inactive | Scp-1 Tm shift inactive
O=C(CSc1nc2ccccc2c(=O)n1-c1ccccc1)NCC1CCCO1 (centres undefined)	Scp-1 inhibitor 91.8 | Scp1 confirm inactive | Scp-1 MG ctr inactive
COCCNC(=O)C1c2ccccc2C(=O)N(CCOC)C1c1ccc(F)cc1 (centres undefined)	Scp-1 inhibitor 52 | Scp1 confirm inactive | Scp-1 MG ctr inactive
COc1cc(C)c(C(=O)CSc2nnc(CNC(=O)c3ccco3)n2C)cc1C	none
Cc1ccc(NC(=O)CN(C)C(=O)CSc2nccn2C)cc1	none
Cn1c(=O)c2nc(-c3ccc(Cl)cc3Cl)oc2c2ccccc21	LMPTP block 89.4, Scp-1 inhibitor 72.6 | Scp1 confirm inactive | Scp-1 MG ctr inactive
Cn1c(NC(=O)CCc2ccccc2)cc(=O)n(C)c1=O	none | Scp1 confirm inactive | Scp-1 MG ctr inactive
CC1(C)NC(=O)N(CCCCOc2cccc(C(F)(F)F)c2)C1=O	none | Scp1 confirm inactive | Scp-1 MG ctr inactive
CCOC(=O)C1C(C(C)=O)=C(c2ccccc2)c2ccccc2N1S(=O)(=O)C(F)(F)F (centres undefined)	Scp-1 inhibitor 88 | Scp1 confirm inactive | Scp-1 MG ctr inactive
CCC(=O)c1ccc(OCC(=O)Nc2cc(S(=O)(=O)N3CCCCC3)ccc2N2CCN(CC)CC2)cc1	Scp-1 inhibitor 106 | Scp1 confirm inactive | Scp-1 MG ctr inactive
Nc1c(C(=O)OCC2CCCO2)c2nc3ccccc3nc2n1-c1ccc2c(c1)OCCO2 (centres undefined)	none (no result: STEP block, LMPTP block, SUMO1 PPI mod, DNMT1 inh)
COc1cc2c(cc1NC(=O)CSc1nc3ccccc3[nH]1)oc1ccccc12	Scp-1 inhibitor 72.5 | Scp1 confirm 41.5 | Scp-1 MG ctr inactive | Scp-1 Tm shift inactive
O=C(O)c1cccc(NC(=S)NC(=O)c2ccc(-c3ccccc3)cc2)c1	none
Cc1cc(C)n(C(=O)Cn2nc(C)c(Br)c2C)n1	none
CCCc1cc(=O)oc2cc(C)cc(OC(C)C(=O)NCc3ccncc3)c12 (centres undefined)	none
CC(C)(CNC(=O)CNC(=O)c1ccc(Cl)cc1Cl)N1CCOCC1	none
CCOC(=O)CN1C(=O)N[C@@H](c2cccs2)C(C(=O)OC)=C1C	Scp-1 inhibitor 57.7 | Scp1 confirm inactive | Scp-1 MG ctr inactive
Cc1ccc(S(=O)(=O)N2CCCC2C(=O)OCc2ccco2)cc1 (centres undefined)	Scp-1 inhibitor 77.0 | Scp1 confirm 69.2 | Scp-1 MG ctr inactive | Scp-1 Tm shift inactive
